Screening data (PubChem)
Only some compounds are listed: those with a hit (about 2.4% of all), similar ones and a draw of the others.
NPY Y1 blocker: NPY-Y1 (human) receptor antagonism. P25929. HEK293-CNG Y1 cells, membrane potential fluorescence; NPY at EC95, then isoproterenol. inhibition, % at 3.6 µM. actives 1% (n = 200,000);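 active = inhibition above the campaign mean inhibition of all tested compounds plus 3 SD, cut at about 20% in these data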;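 also: 0% = DMSO wells given NPY plus isoproterenol and 100% = isoproterenol alone without NPY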
Target sequence (P25929 whole entry, looked up): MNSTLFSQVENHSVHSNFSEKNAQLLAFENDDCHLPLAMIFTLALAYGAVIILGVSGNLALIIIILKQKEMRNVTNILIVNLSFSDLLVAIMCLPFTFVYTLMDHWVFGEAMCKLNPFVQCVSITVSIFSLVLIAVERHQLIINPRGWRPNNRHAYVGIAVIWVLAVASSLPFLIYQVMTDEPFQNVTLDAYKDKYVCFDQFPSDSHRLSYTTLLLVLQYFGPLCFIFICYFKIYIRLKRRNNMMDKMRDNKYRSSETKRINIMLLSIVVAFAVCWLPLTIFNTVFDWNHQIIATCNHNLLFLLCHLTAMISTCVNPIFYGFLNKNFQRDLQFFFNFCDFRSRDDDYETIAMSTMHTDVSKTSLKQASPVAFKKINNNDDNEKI
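Material: HEK293 Y1/CNG channel cell line | Also added: NPY (25 nM), isoproterenol (1 µM), Ro 20-1724 (25 µM) | Compound: One concentration, 3.6 µM, in 0.4% DMSO | Schedule: 3 h dye uptake, 1 h room-temperature compound, 45 min post-isoproterenol | Signal: Membrane-potential fluorescent dye readout | Read-out: % inhibition of NPY effect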
NPY2 pot ag: human NPY-Y2 potentiation or agonism, primary screen; AID 1359; P49146; actives 0.45% (n = 220,000); cells expressing NPY-Y2, potentiator/agonist read-out; activation, % at 3.6 µM; in the data active = activation above about 27%;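 also: cells stimulated with NPY near EC25 plus isoproterenol at EC100; 0% = vehicle plus submaximal agonist and 100% = vehicle plus saturating agonist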
S1P4 ag: agonists of human S1P4 receptor. S1P4-expressing cell line, agonist reporter assay. AID 1509. actives 0.35% (n = 220,000). activation, % at 4.98 µM. O95977; in the data active = activation above about 11%;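 also: 0% = DMSO vehicle and 100% = reference agonist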
NPY1 pot ag: potentiators or agonists of human neuropeptide Y receptor Y1 | AID 1304 | P25929 | NPY-Y1 expressing cells, potentiator/agonist activation | actives 0.37% (n = 220,000) | activation, % at 3.6 µM; in the data active = activation above about 33%, passing the limit was not always enough;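 also: cells stimulated with NPY at EC10 then isoproterenol at EC100; 0% = low agonist plus stimulus and 100% = saturating agonist plus stimulus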
S1P4 antag: blocks the human S1P4 receptor. actives 0.26% (n = 220,000). inhibition, % at 4.98 µM. AID 1510. S1P4-expressing cells, antagonist mode, reporter read-out. O95977; in the data active = inhibition above about 29%;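 also: 0% = wells stimulated with agonist and 100% = vehicle wells without agonist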
NPY Y2 blocker: NPY-Y2 (human) receptor antagonism | P49146 | NPY-Y2 expressing cells, antagonist mode | inhibition, % at 2.7 µM | actives 0.99% (n = 140,000) | AID 793; in the data active = inhibition above about 17%;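 also: 0% = vehicle with agonist challenge and 100% = reference antagonist with challenge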
NPY1 antag ctr: human NPY-Y1 antagonism in NPY-Y2 counter-screen. cell-based NPY-Y1 antagonism counterscreen. shares compounds with NPY Y2 blocker. actives 19% (n = 710). AID 1256. inhibition, % at 3.6 µM; in the data active = inhibition above about 20%;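 also: cells challenged with NPY then isoproterenol with cAMP sensed through a CNG channel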
NPY-Y2 ant conf: human NPY-Y2 antagonism, confirmation; AID 1257; inhibition, % at 2.8 µM; HEK293 NPY-Y2 CNG channel, membrane potential fluorescence; shares compounds with NPY Y2 blocker; actives 32% (n = 710);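 active = mean inhibition of triplicate wells above the hit cutoff set in the primary screen, cut at about 17% in these data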;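 also: 0% = DMSO with NPY challenge and 100% = BIIE0246 high control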
An asterisk follows results filed as active; · = no result shown.

SMILES	NPY Y1 blocker	NPY2 pot ag	S1P4 ag	NPY1 pot ag	S1P4 antag	NPY Y2 blocker	NPY1 antag ctr	NPY-Y2 ant conf
C/C(=N\NC(=S)NCCc1ccccc1)c1ccc(C)cc1	10	-20	-1	-27	-17	17*	15	15
O=C(c1nnsc1S(=O)(=O)c1ccc(Cl)cc1)N1CCOCC1	0	-22	-2	-4	14	·	·	·
Cn1cc(Br)c(C(=O)NC(=S)N2CCN(c3ccccn3)CC2)n1	-3	8	1	6	0	2	·	·
CC(C)Cn1c(/C=C/c2ccccc2)nc2ccccc21	9	-18	2	-35	-4	18*	13	16
CC(c1n[nH]c(=S)n1-c1ccccc1)N1CCCCC1 (configuration not stated)	2	-2	0	13	5	·	·	·
O=C(O)c1ccccc1-c1ccccc1C(=O)NNc1ccccc1	-3	3	3	-11	-14	-1	·	·
CCOc1nc(SCCOc2ccccc2)nc(N(C)C)n1	0	-8	-1	-20	-15	23*	10	13
O=C(NCc1ccc2c(c1)OCO2)c1cc(-c2ccccc2Cl)on1	12	-55	-1	-14	2	22*	18	13
CC/C(=N\OC(=O)c1ccc(OC(C)C)cc1)c1ccc(C)cc1	12	-18	1	-12	14	20*	10	14
CC(C)Cn1c(N)c(C(=O)NCC2CCCO2)c2nc3ccccc3nc21 (configuration not stated)	13	5	3	-16	-7	20*	16	7
CC1=NN(c2ccccc2)C(=O)/C1=C\c1ccc(Br)s1	5	-2	0	-32	-12	17*	31*	34*
CC1CCCCN1c1nc2nonc2nc1N1CCCCC1C (configuration not stated)	7	5	5	18	-7	6	·	·
O=C(Nc1ccc(F)cc1F)c1ccc(COc2c(F)c(F)cc(F)c2F)o1	11	-27	-1	-40	-23	18*	10	9
CCC1Oc2nc(SC)nnc2-c2ccccc2N1C(=O)c1ccccc1 (configuration not stated)	0	-5	-2	-14	10	-4	·	·
CC1=C(C(=O)Nc2ccccc2C)C(c2ccccc2)NC(=O)N1 (configuration not stated)	-4	-4	3	13	-5	-1	·	·
O=C(Cn1ncc(N2CCCC2)c(Cl)c1=O)c1ccc(Cl)cc1	5	2	1	14	-18	·	·	·
CC1CCC(NC(=O)CN2C(=O)C3CCCN3c3ncc(Cl)cc32)CC1 (configuration not stated)	29*	-11	-1	-18	-8	6	·	·
COC(=O)CCCSc1nccn1-c1ccccc1	-2	-16	1	-14	10	·	·	·
O=C1C2C(C(=O)N1c1nccs1)C1C=CC2C12CC2 (configuration not stated)	0	-5	-1	-3	-3	·	·	·
CC(C)c1ccc(NC(=O)c2csnn2)cc1	4	1	-1	31	14	-3	·	·
CCC(c1nnnn1Cc1ccc2c(c1)OCO2)N1CCN(c2ccc(F)cc2)CC1 (configuration not stated)	15	9	-2	1	6	19*	8	8
Cc1cccc(N2CCN(C(=O)C(Cc3ccccc3)n3cccc3)CC2)c1C (configuration not stated)	17	-12	-1	-36	-12	26*	13	13
